Experimental data reported in ChEMBL document CHEMBL4823291, “Discovery of 5,6,7,8-tetrahydropyrido[3,4-d]pyrimidine derivatives as novel selective Axl inhibitors” (Bioorg Med Chem Lett, 2021).

What was measured:
Homo sapiens = species on record: Homo sapiens; assay: Ratio of IC50 for Mer (unknown origin) to IC50 for Axl (unknown origin)
[1] = Metabolic stability in human liver microsomes assessed as residual ratio at 0.1 uM for 30 mins; assay type: ADME, Microsome; conditions: read-out: Stabilty
Summary of the method: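 Compound incubated at 0.1 µM for 30 min with human or mouse liver microsomes. Residual ratio of parent determined afterwards.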

CYP2C19 = CYP2C19 (Homo sapiens, UniProt P33261); assay: Time dependent inhibition of CYP2C19 in human liver microsomes assessed as enzyme remaining activity using cocktail of probe CYP as substrate at 50 uM; assay type: ADME; conditions: probe cocktail of CYP probe substrates, read-out: Activity
Summary of the method: (§1)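 Time-dependent CYP inhibition in human liver microsomes, with test compound at 50 µM and a cocktail of probe CYP substrates.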

CYP2D6 = CYP2D6 (Homo sapiens, UniProt P10635); assay: Time dependent inhibition of CYP2D6 in human liver microsomes assessed as enzyme remaining activity using cocktail of probe CYP as substrate at 50 uM; assay type: ADME; conditions: probe cocktail of CYP probe substrates, read-out: Activity; summary of the method: as §1
CYP2D6, sequence (P10635 whole entry): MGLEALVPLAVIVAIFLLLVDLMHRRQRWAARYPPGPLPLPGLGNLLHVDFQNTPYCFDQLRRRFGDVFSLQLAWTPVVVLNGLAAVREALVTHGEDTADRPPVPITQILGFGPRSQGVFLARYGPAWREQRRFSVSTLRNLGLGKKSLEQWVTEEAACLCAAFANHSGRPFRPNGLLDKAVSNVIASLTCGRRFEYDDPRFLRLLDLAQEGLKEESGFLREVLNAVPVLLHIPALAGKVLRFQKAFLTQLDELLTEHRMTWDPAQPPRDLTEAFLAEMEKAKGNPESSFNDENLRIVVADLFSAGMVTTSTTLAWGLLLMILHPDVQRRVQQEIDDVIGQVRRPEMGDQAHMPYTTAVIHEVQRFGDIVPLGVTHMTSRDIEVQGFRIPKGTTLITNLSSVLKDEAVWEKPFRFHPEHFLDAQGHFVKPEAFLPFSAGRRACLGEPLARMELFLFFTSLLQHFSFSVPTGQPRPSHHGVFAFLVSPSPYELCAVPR

CYP2C19, sequence (P33261 whole entry): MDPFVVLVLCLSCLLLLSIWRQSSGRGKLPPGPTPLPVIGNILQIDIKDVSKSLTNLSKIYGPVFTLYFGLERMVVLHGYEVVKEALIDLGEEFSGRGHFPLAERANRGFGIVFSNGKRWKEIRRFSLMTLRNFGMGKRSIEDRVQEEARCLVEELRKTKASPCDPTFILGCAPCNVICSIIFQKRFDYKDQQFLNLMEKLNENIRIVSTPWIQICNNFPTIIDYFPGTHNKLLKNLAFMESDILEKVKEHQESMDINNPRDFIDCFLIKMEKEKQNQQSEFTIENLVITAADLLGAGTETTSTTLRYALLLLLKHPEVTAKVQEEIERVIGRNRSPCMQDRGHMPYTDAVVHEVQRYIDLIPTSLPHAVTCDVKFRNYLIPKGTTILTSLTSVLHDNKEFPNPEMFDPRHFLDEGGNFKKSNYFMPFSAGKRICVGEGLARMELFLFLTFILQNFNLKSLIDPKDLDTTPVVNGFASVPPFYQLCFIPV

Ratio IC50 (Homo sapiens): 37
remaining at 0.5 h, 0.1 µM [1]: 99%
activity at 50 µM (CYP2C19): 89%
activity at 50 µM (CYP2D6): 83%
SMILES: Cc1ccc(-n2c(=O)c(C(=O)Nc3ccc(Oc4ncnc5c4CCN(CC4CCN(C)CC4)C5)c(F)c3)cn(C3CCCC3)c2=O)nc1
